Source: ChEMBL document CHEMBL4004819, “Discovery of a Phosphoinositide 3-Kinase (PI3K) β/δ Inhibitor for the Treatment of Phosphatase and Tensin Homolog (PTEN) Deficient Tumors: Building PI3Kβ Potency in a PI3Kδ-Selective Template by Targeting Nonconserved Asp856” (J Med Chem, 2017)
Values belong to the molecule of their own block, whether it stands above or below them.

What was measured:
[1] = target: Phosphatidylinositol 4,5-bisphosphate 3-kinase catalytic subunit gamma isoform (Homo sapiens, UniProt P48736); experiment: Inhibition of human full length PI3Kgamma using PIP2/ATP as substrate after 30 mins by TR-FRET assay
[2] = target: PI3-kinase p110-delta/p85-alpha (Homo sapiens, UniProt O00329); experiment: Inhibition of human full length PI3K p110delta/p85 alpha using PIP2/ATP as substrate after 30 mins by TR-FRET assay
[3] = target: PI3-kinase p110-alpha/p85-alpha (Homo sapiens, UniProt P42336); experiment: Inhibition of human full length PI3K p110alpha/p85 alpha using PIP2/ATP as substrate after 30 mins by TR-FRET assay
[4] = Drug metabolism in human hepatocytes assessed as formation of oxidative metabolite of pyrimidine moiety; assay type: ADME, cell-based, Hepatocyte
[5] = Clearance in Sprague-Dawley rat at 1 mg/kg, iv administered via infusion over 30 mins measured over 24 hrs by LC/MS/MS analysis; assay type: ADME, organism-based; conditions: in vivo
[6] = Volume of distribution at steady state in Sprague-Dawley rat plasma at 1 mg/kg, iv administered via infusion over 30 mins measured over 24 hrs by LC/MS/MS analysis; assay type: ADME, organism-based; conditions: read-out: Vdss
How it was run: (§1)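 Single intravenous dose of 1 mg/kg. Half-life, mean residence time and steady-state volume of distribution were taken from the iv arm. Values are mean ± SD, n=3 animals per route.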

[7] = Permeability from apical to basolateral side in human Caco2 cells; assay type: ADME, cell-based; conditions: Caco-2, read-out: permeability
[8] = Permeability from basolateral to apical side in human Caco2 cells; assay type: ADME, cell-based; conditions: Caco-2, read-out: permeability
[9] = Oral bioavailability in Sprague-Dawley rat plasma at 5 mg/kg administered via gavage by LC/MS/MS analysis; assay type: ADME, organism-based
How it was run: (§2)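 Oral dose of 5 mg/kg, formulated in 5% ethanol, 50% PEG 300 and 45% water. Bioavailability was referenced to the separate 1 mg/kg intravenous arm. Values are mean ± SD, n=3 animals per route.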

Mus musculus [10] = experiment: In vivo inhibition of PI3Kbeta in CB17 SCID mouse xenografted with human PTEN-deficient androgen responsive LNCAP cells assessed as inhibition of AKT1 phosphorylation at Serine 473 at 15 mg/kg administered by oral gavage and measured after 2 hrs; assay type: functional
[11] = Clearance in Beagle dog plasma at 1 mg/kg, iv administered via infusion over 30 mins measured over 24 hrs by LC/MS/MS analysis; assay type: ADME, organism-based, Canis lupus familiaris; how it was run: as §1
[12] = Unbound fraction in Sprague-Dawley rat plasma; assay type: ADME, cell-free
[13] = Volume of distribution at steady state in cynomolgus monkey at 1 mg/kg, iv administered via infusion over 30 mins measured over 24 hrs by LC/MS/MS analysis; assay type: ADME, organism-based, Macaca fascicularis; conditions: in vivo, read-out: Vdss; how it was run: as §1
[14] = Unbound fraction in rhesus monkey plasma; assay type: ADME, cell-free, Macaca mulatta
[15] = Mean residence time in Sprague-Dawley rat plasma at 1 mg/kg, iv administered via infusion over 30 mins measured over 24 hrs by LC/MS/MS analysis; assay type: ADME, organism-based; how it was run: as §1
[16] = Apparent terminal half life in rhesus monkey plasma at 1 mg/kg, iv administered via infusion over 30 mins measured over 24 hrs by LC/MS/MS analysis; assay type: ADME, organism-based, Macaca mulatta; conditions: read-out: betat1/2(app) (converted); how it was run: as §1
[17] = Oral bioavailability in cynomolgus monkey plasma at 5 mg/kg administered via gavage by LC/MS/MS analysis; assay type: ADME, organism-based, Macaca fascicularis; how it was run: as §2
[18] = Clearance in cynomolgus monkey plasma at 1 mg/kg, iv administered via infusion over 30 mins measured over 24 hrs by LC/MS/MS analysis; assay type: ADME, organism-based, Macaca fascicularis; how it was run: as §1
PC-3 = experiment: Growth inhibition of PTEN-deficient human PC3 cells after 72 hrs by Celltiter-Glo reagent based assay; assay type: functional; conditions: PC-3, 72 h
[19] = Clearance in rhesus monkey plasma at 1 mg/kg, iv administered via infusion over 30 mins measured over 24 hrs by LC/MS/MS analysis; assay type: ADME, organism-based, Macaca mulatta; how it was run: as §1
[20] = Oral bioavailability in Beagle dog plasma at 5 mg/kg administered via gavage by LC/MS/MS analysis; assay type: ADME, organism-based, Canis lupus familiaris; how it was run: as §2
ZR-75-1 = experiment: Growth inhibition of PTEN-deficient human ZR-75-1 cells after 72 hrs by Celltiter-Glo reagent based assay; assay type: functional; conditions: ZR-75-1, 72 h
[21] = Volume of distribution at steady state in Beagle dog plasma at 1 mg/kg, iv administered via infusion over 30 mins measured over 24 hrs by LC/MS/MS analysis; assay type: ADME, organism-based, Canis lupus familiaris; conditions: read-out: Vdss; how it was run: as §1
LNCaP [22] = experiment: Antitumor activity against human PTEN-deficient androgen responsive LNCAP cells xenografted in CB17 SCID mouse assessed as tumor growth inhibition at 3 mg/kg administered by oral gavage twice daily for 14 days; assay type: functional; conditions: 336 h, read-out: TGI
How it was run: (§3)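 Mice bearing LNCaP tumours were dosed at 15, 7.5 and 3 mg/kg twice a day. Tumour volume (mm3) was measured twice a week throughout. Growth inhibition was calculated after the final dose for each dose group.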

[23] = target: Voltage-gated inwardly rectifying potassium channel KCNH2 (Homo sapiens, UniProt Q12809); experiment: Inhibition of human ERG
How it was run: (§4)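 Measured in binding assays against major human CYP450 enzymes and hERG.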

[24] = Apparent terminal half life in Sprague-Dawley rat plasma at 1 mg/kg, iv administered via infusion over 30 mins measured over 24 hrs by LC/MS/MS analysis; assay type: ADME, organism-based; conditions: read-out: betat1/2(app) (converted); how it was run: as §1
[25] = Clearance in Sprague-Dawley rat plasma at 1 mg/kg, iv administered via infusion over 30 mins measured over 24 hrs by LC/MS/MS analysis; assay type: ADME, organism-based; how it was run: as §1
[26] = Inhibition of human CYP450; assay type: ADME; how it was run: as §4
[27] = Apparent terminal half life in cynomolgus monkey plasma at 1 mg/kg, iv administered via infusion over 30 mins measured over 24 hrs by LC/MS/MS analysis; assay type: ADME, organism-based, Macaca fascicularis; conditions: read-out: betat1/2(app) (converted); how it was run: as §1
[28] = Inhibition of PI3Kbeta mutant in PTEN-deficient human A498 cells assessed decrease in AKT1 phosphorylation at Ser473 after 2 hrs; conditions: A498, 2 h
[29] = Volume of distribution at steady state in rhesus monkey at 1 mg/kg, iv administered via infusion over 30 mins measured over 24 hrs by LC/MS/MS analysis; assay type: ADME, organism-based, Macaca mulatta; conditions: in vivo, read-out: Vdss; how it was run: as §1
LNCaP [30] = experiment: Antitumor activity against human PTEN-deficient androgen responsive LNCAP cells xenografted in CB17 SCID mouse assessed as tumor growth inhibition at […] administered by oral gavage twice daily for 14 days; assay type: functional; conditions: 336 h, read-out: TGI
Mus musculus [31] = experiment: In vivo inhibition of PI3Kbeta in CB17 SCID mouse xenografted with human PTEN-deficient androgen responsive LNCAP cells assessed as inhibition of AKT1 phosphorylation at Serine 473 at […] administered by oral gavage and measured after 8 hrs; assay type: functional
[32] = Unbound fraction in Beagle dog plasma; assay type: ADME, cell-free, Canis lupus familiaris
[33] = Mean residence time in Beagle dog plasma at 1 mg/kg, iv administered via infusion over 30 mins measured over 24 hrs by LC/MS/MS analysis; assay type: ADME, organism-based, Canis lupus familiaris; how it was run: as §1
[34] = Mean residence time in cynomolgus monkey plasma at 1 mg/kg, iv administered via infusion over 30 mins measured over 24 hrs by LC/MS/MS analysis; assay type: ADME, organism-based, Macaca fascicularis; how it was run: as §1
MDA-MB-415 = experiment: Growth inhibition of PTEN-deficient human MDA-MB-415 cells after 72 hrs by Celltiter-Glo reagent based assay; assay type: functional; conditions: MDA-MB-415, 72 h
[35] = Unbound fraction in cynomolgus monkey plasma; assay type: ADME, cell-free, Macaca fascicularis
LNCaP [36] = experiment: Antitumor activity against human PTEN-deficient androgen responsive LNCAP cells xenografted in CB17 SCID mouse administered by oral gavage twice daily for 14 days; assay type: functional; conditions: 336 h, read-out: MED; how it was run: as §3
LNCaP [37] = experiment: Growth inhibition of PTEN-deficient human LNCAP cells after 72 hrs by Celltiter-Glo reagent based assay; assay type: functional
[38] = Apparent terminal half life in Beagle dog plasma at 1 mg/kg, iv administered via infusion over 30 mins measured over 24 hrs by LC/MS/MS analysis; assay type: ADME, organism-based, Canis lupus familiaris; conditions: read-out: betat1/2(app) (converted); how it was run: as §1
LNCaP [39] = experiment: Antitumor activity against human PTEN-deficient androgen responsive LNCAP cells xenografted in CB17 SCID mouse assessed as tumor growth inhibition at 15 mg/kg administered by oral gavage twice daily for 14 days; assay type: functional; conditions: 336 h, read-out: TGI; how it was run: as §3
[40] = Mean residence time in rhesus monkey plasma at 1 mg/kg, iv administered via infusion over 30 mins measured over 24 hrs by LC/MS/MS analysis; assay type: ADME, organism-based, Macaca mulatta; how it was run: as §1
A498 = experiment: Growth inhibition of human A498 cells harboring PI3Kbeta mutant after 72 hrs by Celltiter-Glo reagent based assay; assay type: functional; conditions: A498, 72 h

Chain of PI3-kinase p110-alpha/p85-alpha (P27986 whole entry): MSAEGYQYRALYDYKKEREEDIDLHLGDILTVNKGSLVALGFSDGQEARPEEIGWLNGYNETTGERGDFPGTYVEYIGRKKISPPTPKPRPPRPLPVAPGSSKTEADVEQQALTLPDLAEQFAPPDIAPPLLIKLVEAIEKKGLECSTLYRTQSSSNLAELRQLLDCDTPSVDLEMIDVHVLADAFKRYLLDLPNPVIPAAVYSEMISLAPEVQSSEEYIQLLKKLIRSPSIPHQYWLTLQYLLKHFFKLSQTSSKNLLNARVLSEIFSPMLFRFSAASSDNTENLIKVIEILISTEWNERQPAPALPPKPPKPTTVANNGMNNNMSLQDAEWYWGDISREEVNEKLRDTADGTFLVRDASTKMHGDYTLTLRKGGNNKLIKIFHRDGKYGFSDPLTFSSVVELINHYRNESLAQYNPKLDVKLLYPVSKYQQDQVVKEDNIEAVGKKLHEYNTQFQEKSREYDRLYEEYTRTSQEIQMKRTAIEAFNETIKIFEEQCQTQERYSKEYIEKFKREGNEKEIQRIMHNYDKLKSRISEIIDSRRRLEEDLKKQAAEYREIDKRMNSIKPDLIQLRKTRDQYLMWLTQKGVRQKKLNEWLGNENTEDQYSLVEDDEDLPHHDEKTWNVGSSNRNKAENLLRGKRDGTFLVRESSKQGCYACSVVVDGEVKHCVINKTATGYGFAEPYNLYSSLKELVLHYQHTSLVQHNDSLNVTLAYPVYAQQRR
Chain of PI3-kinase p110-alpha/p85-alpha (P42336 whole entry): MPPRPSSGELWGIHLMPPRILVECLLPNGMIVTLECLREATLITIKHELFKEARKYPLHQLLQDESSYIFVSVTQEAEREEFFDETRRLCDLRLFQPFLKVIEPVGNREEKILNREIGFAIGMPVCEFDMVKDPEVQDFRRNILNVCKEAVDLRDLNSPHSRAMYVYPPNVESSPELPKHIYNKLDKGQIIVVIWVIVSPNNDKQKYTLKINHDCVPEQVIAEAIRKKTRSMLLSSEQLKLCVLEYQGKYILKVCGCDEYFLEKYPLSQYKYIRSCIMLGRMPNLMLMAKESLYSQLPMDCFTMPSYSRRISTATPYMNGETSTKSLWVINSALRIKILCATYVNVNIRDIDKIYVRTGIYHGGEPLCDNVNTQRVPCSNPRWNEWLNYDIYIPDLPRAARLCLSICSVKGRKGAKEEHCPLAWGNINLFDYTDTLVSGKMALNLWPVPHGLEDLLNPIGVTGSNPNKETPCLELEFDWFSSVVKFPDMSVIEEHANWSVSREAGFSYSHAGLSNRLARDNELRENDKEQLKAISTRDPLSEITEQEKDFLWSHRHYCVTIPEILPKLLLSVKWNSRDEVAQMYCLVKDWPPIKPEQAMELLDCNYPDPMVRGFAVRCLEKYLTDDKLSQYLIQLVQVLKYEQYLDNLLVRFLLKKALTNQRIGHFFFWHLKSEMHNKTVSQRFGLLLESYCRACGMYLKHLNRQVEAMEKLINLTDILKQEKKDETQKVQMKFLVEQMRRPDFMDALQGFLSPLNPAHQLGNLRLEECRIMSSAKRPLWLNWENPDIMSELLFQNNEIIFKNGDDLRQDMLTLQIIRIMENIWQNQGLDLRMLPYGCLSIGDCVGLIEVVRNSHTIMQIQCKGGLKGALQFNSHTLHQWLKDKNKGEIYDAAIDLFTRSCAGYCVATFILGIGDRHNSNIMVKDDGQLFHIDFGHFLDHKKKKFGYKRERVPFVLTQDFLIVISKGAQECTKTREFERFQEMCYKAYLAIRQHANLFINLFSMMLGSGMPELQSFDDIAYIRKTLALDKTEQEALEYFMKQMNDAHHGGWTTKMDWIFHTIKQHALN
Chain of Phosphatidylinositol 4,5-bisphosphate 3-kinase catalytic subunit gamma isoform (P48736 whole entry, canonical isoform): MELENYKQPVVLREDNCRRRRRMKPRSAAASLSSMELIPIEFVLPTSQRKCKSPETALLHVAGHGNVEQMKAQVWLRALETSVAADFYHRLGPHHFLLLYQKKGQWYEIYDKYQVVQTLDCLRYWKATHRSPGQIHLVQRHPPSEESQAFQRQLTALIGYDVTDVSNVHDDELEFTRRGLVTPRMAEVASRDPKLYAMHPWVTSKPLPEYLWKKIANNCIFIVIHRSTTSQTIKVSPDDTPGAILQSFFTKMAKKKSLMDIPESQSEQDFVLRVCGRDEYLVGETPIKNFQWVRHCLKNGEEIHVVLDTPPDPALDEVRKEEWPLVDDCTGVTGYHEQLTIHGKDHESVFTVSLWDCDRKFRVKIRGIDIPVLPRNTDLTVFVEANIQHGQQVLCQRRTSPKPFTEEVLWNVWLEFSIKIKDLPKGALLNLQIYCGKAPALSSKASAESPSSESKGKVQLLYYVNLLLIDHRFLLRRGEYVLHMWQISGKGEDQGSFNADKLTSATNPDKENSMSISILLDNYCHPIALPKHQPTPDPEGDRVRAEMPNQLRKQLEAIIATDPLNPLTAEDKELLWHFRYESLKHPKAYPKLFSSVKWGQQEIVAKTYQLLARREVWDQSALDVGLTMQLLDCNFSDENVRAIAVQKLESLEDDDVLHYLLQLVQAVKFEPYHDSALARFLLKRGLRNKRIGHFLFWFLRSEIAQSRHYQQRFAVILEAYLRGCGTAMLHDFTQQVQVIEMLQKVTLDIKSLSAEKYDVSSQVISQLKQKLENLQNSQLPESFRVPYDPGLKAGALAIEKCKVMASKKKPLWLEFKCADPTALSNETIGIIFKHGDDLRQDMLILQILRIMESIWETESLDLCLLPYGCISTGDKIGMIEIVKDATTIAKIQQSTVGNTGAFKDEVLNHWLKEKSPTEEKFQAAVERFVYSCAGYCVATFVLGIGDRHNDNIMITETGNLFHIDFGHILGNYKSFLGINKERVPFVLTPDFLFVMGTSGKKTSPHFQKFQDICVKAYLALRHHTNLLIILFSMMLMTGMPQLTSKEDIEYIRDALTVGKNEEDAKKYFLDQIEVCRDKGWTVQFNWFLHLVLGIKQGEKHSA
Chain of PI3-kinase p110-delta/p85-alpha (P27986 whole entry): as the sequence (P27986 whole entry) above
Chain of PI3-kinase p110-delta/p85-alpha (O00329 whole entry): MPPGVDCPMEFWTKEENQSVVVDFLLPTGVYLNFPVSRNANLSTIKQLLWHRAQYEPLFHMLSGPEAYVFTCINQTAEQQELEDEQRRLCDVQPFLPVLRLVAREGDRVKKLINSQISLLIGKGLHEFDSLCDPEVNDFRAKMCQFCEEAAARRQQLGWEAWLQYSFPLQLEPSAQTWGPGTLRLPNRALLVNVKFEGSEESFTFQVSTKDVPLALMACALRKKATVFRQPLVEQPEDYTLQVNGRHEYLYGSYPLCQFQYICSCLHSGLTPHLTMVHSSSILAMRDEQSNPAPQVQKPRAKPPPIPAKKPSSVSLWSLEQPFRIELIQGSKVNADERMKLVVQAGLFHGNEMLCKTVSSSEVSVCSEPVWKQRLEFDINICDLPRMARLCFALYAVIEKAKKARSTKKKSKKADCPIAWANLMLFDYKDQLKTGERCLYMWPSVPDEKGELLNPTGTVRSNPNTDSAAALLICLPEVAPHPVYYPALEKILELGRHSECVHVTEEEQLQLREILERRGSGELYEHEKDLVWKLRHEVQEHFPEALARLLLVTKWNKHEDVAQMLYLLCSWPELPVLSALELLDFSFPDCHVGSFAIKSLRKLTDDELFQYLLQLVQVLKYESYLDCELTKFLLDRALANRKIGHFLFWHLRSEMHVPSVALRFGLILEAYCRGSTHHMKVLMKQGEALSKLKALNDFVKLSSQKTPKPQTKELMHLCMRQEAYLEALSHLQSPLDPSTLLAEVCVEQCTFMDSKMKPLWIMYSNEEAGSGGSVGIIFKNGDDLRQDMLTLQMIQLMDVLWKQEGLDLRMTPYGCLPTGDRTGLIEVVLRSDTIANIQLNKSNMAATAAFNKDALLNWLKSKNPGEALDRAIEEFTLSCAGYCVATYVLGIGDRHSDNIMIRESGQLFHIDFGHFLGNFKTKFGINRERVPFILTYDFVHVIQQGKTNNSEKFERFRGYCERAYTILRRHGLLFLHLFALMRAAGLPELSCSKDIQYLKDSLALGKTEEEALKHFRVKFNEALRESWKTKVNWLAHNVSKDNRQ

SMILES: C[C@H](Nc1ncnc(N)c1C#N)c1nc2cccc(Cl)c2c(=O)n1-c1ccccc1
IC50 [1]: 154 nM
IC50 [2]: 0.34 nM
IC50 [3]: 2030 nM

SMILES: C[C@H](Nc1nc(N)nc(N)c1Cl)c1nc2cccc(Cl)c2c(=O)n1-c1ccon1
IC50 [1]: 499 nM

SMILES: CC[C@H](Nc1ncnc2[nH]cnc12)c1nc2cccc(F)c2c(=O)n1-c1ccc(O)cc1
IC50 [1]: 4300 nM
IC50 [2]: 14 nM
IC50 [3]: 1600 nM

IC50 [1]: 54 nM
Drug metabolism [4]: Metabolite_Notdetected
SMILES: C[C@H](Nc1nc(N)nc(N)c1C#N)c1nc2cccc(Cl)c2c(=O)n1-c1cc[nH]n1

SMILES: C[C@H](Nc1nc(N)nc(N)c1Cl)c1nc2cccc(Cl)c2c(=O)n1-c1cc[nH]n1
clearance [5]: 23.8 mL/min/kg
Vd [6]: 1.29 L/kg
Papp A→B [7]: 1.1 ×10⁻⁶ cm/s
Papp B→A [8]: 19.6 ×10⁻⁶ cm/s
bioavailability [9]: 26%

clearance [5]: 1.17 mL/min/kg
Vd [6]: 0.22 L/kg
Papp A→B [7]: 1.5 ×10⁻⁶ cm/s
Papp B→A [8]: 17.3 ×10⁻⁶ cm/s
bioavailability [9]: 12%
SMILES: N#Cc1c(N)nc(N)nc1N[C@H](c1nc2c(Cl)cc(F)cc2c(=O)n1-c1cc[nH]n1)C1CC1

SMILES: C[C@H](Nc1nc(N)nc(N)c1Cl)c1nc2c(Cl)cc(F)cc2c(=O)n1-c1cc[nH]n1
clearance [5]: 4.33 mL/min/kg
inhibition in vivo at 15 mg/kg (Mus musculus [10]): 64%
clearance [11]: 4.17 mL/min/kg
fraction unbound [12]: 0.0085
Vd [13]: 1.5 L/kg
fraction unbound [14]: 0.0333
MRT [15]: 1.97 h
half-life [16]: 217 min
bioavailability [17]: 68.6%
Vd [6]: 0.52 L/kg
clearance [18]: 4 mL/min/kg
GI50 (PC-3): 120 nM
clearance [19]: 6.83 mL/min/kg
bioavailability [20]: 90.4%
GI50 (ZR-75-1): 2 nM
Vd [21]: 1.14 L/kg
inhibition in vivo at 3 mg/kg (LNCaP [22]): 42%
Papp A→B [7]: 5.7 ×10⁻⁶ cm/s
IC50 [23]: > 25 µM
half-life [24]: 161 min
clearance [25]: 4.33 mL/min/kg
IC50 [26]: > 25 µM
half-life [27]: 298 min
Papp B→A [8]: 21.7 ×10⁻⁶ cm/s
EC50 [28]: 5.6 nM
Vd [29]: 1.88 L/kg
inhibition in vivo at […] (LNCaP [30]): 65%
inhibition in vivo at […] (Mus musculus [31]): 64%
fraction unbound [32]: 0.0196
MRT [33]: 4.7 h
bioavailability [9]: 66 to 66.4%
MRT [34]: 6.28 h
GI50 (MDA-MB-415): 12 nM
fraction unbound [35]: 0.0305
minimal effective dose (LNCaP [36]): 7.5 mg/kg
GI50 (LNCaP [37]): 38 nM
half-life [38]: 235 min
inhibition in vivo at 15 mg/kg (LNCaP [39]): 73%
MRT [40]: 4.54 h
GI50 (A498): 80 nM

IC50 [1]: 199 nM
Drug metabolism [4]: Metabolite_Notdetected
SMILES: N#Cc1c(N)nc(N)nc1N[C@H](c1nc2cccc(Cl)c2c(=O)n1-c1cc[nH]n1)C1CC1

IC50 [1]: 187 nM
SMILES: C[C@H](Nc1ncnc(N)c1C#N)c1nc2cccc(Cl)c2c(=O)n1-c1ccc(O)cc1

clearance [5]: 9.67 mL/min/kg
Vd [6]: 0.83 L/kg
Papp A→B [7]: 2.2 ×10⁻⁶ cm/s
IC50 [1]: 4150 nM
Papp B→A [8]: 11.8 ×10⁻⁶ cm/s
Drug metabolism [4]: Metabolite_Detected
bioavailability [9]: 42%
SMILES: Nc1nc(N)c(Cl)c(N[C@H](c2nc3cccc(Cl)c3c(=O)n2-c2cc[nH]n2)C2CC2)n1

SMILES: N#Cc1c(N[C@H](c2nc3c(Cl)cc(F)cc3c(=O)n2-c2cc[nH]n2)C2CC2)nc(N)nc1C(F)F
IC50 [3]: 756 nM
